Test results: ChEMBL document CHEMBL4477236 (ACS Med Chem Lett, 2016)
Calls of active or inactive are those of the source. The calls are words filed in the database; no cut-off is given here.

Assays:
CWR22R [1] = test: Antitumor activity against human CWR22Rv1 cells xenografted in SCID mouse assessed as tumor growth inhibition at 0.15 mmol/kg, ip bid administered for 5 days per week relative to control; assay type: functional; conditions: 22Rv1, ip, 120 h, read-out: TGI
[2] = biological target: T1, Steroid 17-alpha-hydroxylase/17,20 lyase (Homo sapiens, UniProt P05093); test: Inhibition of CYP17 (unknown origin)
T1 sequence (P05093 whole entry): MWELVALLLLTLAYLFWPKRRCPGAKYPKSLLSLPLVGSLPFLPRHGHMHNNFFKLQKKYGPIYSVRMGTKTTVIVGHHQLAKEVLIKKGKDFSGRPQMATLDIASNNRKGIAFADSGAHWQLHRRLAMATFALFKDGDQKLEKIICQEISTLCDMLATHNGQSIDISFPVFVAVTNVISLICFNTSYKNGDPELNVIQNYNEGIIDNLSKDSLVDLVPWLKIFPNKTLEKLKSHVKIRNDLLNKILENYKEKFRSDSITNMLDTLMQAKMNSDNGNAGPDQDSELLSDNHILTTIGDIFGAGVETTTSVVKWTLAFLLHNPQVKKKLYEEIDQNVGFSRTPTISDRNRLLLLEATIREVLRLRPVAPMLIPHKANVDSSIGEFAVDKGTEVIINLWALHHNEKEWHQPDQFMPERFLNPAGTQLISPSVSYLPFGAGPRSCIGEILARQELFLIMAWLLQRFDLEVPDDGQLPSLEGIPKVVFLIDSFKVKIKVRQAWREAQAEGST
Summary of the method: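 CYP17 enzyme activity measured in duplicate over a range of inhibitor concentrations. IC50 read from the dose–response curve as the concentration giving 50% inhibition.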

LNCaP = test: Antiproliferative activity against human LNCAP cells after 7 days by MTT assay; assay type: functional, cell-based; conditions: 168 h
Summary of the method: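 LNCaP cell growth measured by MTT assay. GI50, the concentration giving 50% growth inhibition, was obtained by nonlinear regression of dose–response curves pooled from at least three independent experiments; SEM < 10%.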

CWR22R [3] = test: Antiproliferative activity against human CWR22Rv1 cells after 7 days by MTT assay; assay type: functional, cell-based; conditions: 22Rv1, 168 h
Summary of the method: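 MTT proliferation assay in CWR22Rv1 human prostate cancer cells. GI50, the concentration causing 50% growth inhibition, was read from dose–response curves.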

[4] = biological target: T2, Androgen receptor (Homo sapiens) (UniProt P10275); test: Inhibition of DHT-induced androgen receptor transactivation in human LNCaP cells at 10 uM after 24 hrs by luciferase reporter gene assay relative to control; assay type: cell-based
T2 sequence (whole entry): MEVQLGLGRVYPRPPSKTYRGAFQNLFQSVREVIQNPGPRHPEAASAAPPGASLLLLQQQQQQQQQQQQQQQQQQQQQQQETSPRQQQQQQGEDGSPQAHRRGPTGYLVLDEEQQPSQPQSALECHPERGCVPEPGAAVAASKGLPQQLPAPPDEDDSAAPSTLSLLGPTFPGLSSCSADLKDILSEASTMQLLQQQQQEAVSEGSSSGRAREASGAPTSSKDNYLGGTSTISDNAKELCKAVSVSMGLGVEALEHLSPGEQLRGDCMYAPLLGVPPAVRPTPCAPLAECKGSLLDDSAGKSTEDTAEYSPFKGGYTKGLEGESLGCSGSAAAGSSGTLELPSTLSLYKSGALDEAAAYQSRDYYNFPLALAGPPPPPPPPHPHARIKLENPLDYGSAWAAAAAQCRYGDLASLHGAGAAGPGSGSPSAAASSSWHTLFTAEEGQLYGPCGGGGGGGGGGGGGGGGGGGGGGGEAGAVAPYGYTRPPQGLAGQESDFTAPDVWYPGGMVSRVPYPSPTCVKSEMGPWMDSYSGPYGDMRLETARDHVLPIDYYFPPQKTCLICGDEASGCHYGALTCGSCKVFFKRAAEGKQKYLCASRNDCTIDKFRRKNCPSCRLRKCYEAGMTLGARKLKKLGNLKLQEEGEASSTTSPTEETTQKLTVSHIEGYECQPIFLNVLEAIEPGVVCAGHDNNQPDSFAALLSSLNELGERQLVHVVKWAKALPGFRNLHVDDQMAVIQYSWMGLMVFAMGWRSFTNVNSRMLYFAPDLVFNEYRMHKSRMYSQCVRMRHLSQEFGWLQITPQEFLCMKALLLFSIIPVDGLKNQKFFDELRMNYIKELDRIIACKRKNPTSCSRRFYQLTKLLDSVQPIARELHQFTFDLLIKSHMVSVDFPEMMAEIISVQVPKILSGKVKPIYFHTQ
Summary of the method: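 LNCaP cells dual-transfected with the probasin luciferase reporter AAR2-luc plus the Renilla vector pRL-null. Cells treated with compound at 10 μM for 24 h with 10 nM DHT. Luminescence read and normalized to Renilla activity. Result expressed as fold induction over unstimulated baseline. Replicates from three independent experiments.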

Androgen receptor = biological target: T3, Androgen receptor (Homo sapiens, UniProt P10275); test: Inhibition of DHT-induced androgen receptor transactivation in human LNCaP cells after 24 hrs by luciferase reporter gene assay relative to control; assay type: cell-based
T3 sequence (P10275 whole entry): T2 sequence (whole entry)

[5] = biological target: T2, Androgen receptor (Homo sapiens); test: Induction of AR-V7 degradation in human CWR22Rv1 cells at 15 uM after 24 hrs by Western blot analysis; assay type: cell-based
Summary of the method: (§1)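 CWR22Rv1 prostate cancer cells exposed to compound at 15 μM for 24 h. Protein lysates analysed by Western blot for f-AR and AR-V7 expression.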

[6] = biological target: T2, Androgen receptor (Homo sapiens); test: Induction of AR-V7 degradation in human CWR22Rv1 cells upto 7.5 uM after 72 hrs by Western blot analysis; assay type: cell-based
Summary of the method: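 CWR22Rv1 cells treated across 0 → 7.5 μM for 72 h. Lysates analysed by Western blot for f-AR and AR-V7. EC50 taken from dose–response curves.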

[7] = biological target: T2, Androgen receptor (Homo sapiens); test: Induction of full length androgen receptor degradation in human CWR22Rv1 cells at 15 uM after 24 hrs by Western blot analysis; assay type: cell-based; summary of the method: as §1

C[C@]12CC[C@H](O)CC1=CC[C@@H]1[C@@H]2CC[C@]2(C)C(n3cnc4ccccc43)=CC[C@@H]12 [GALETERONE]
inhibition in vivo at 150 µmol/kg (CWR22R [1]): 60% | IC50 [2]: 0.14 µM | IC50 (LNCaP): 3.93 µM | IC50 (CWR22R [3]): 8.91 µM

CNC(=O)c1ccc(N2C(=S)N(c3ccc(C#N)c(C(F)(F)F)c3)C(=O)C2(C)C)cc1F [ENZALUTAMIDE]
IC50 (LNCaP): 4.85 µM

C[C@]12CC[C@H](OCc3cccnc3)CC1=CC[C@@H]1[C@@H]2CC[C@]2(C)C(n3cnc4ccccc43)=CC[C@@H]12
inhibition [4]: Active | IC50 (LNCaP): 4.26 µM | IC50 (CWR22R [3]): 0.81 µM

C[C@]12CC[C@H](OC(=S)n3ccnc3)CC1=CC[C@@H]1[C@@H]2CC[C@]2(C)C(n3cnc4ccccc43)=CC[C@@H]12
inhibition [4]: Active | EC50 (Androgen receptor): < 0.1 µM | IC50 (LNCaP): 9.57 µM | IC50 (CWR22R [3]): 7.52 µM

C[C@]12CC[C@H](OCc3ccccc3)CC1=CC[C@@H]1[C@@H]2CC[C@]2(C)C(n3cnc4ccccc43)=CC[C@@H]12
inhibition [4]: Active | IC50 (LNCaP): 5.12 µM | IC50 (CWR22R [3]): 1.2 µM

CO[C@H]1CC[C@@]2(C)C(=CC[C@@H]3[C@@H]2CC[C@]2(C)C(n4cnc5ccccc54)=CC[C@@H]32)C1
inhibition [4]: Active | IC50 [2]: 39 µM | IC50 (LNCaP): 8.71 µM | IC50 (CWR22R [3]): 7.5 µM

C[C@]12CC[C@@H](n3ccnc3)CC1=CC[C@@H]1[C@@H]2CC[C@]2(C)C(n3cnc4ccccc43)=CC[C@@H]12
inhibition [4]: Active | IC50 (LNCaP): 8.91 µM | IC50 (CWR22R [3]): 9.88 µM

C[C@]12CC[C@H](O)CC1=CC[C@@H]1[C@@H]2CC[C@]2(C)C(c3cccnc3)=CC[C@@H]12 [ABIRATERONE]
IC50 [2]: 0.048 µM

C[C@]12CC[C@H]3[C@@H](C[C@@H](n4ccnc4)C45CC4CC[C@]35C)[C@@H]1CC=C2n1cnc2ccccc21 (some centres not stated)
inhibition [4]: Active | EC50 (Androgen receptor): 0.47 µM | IC50 (LNCaP): 6.61 µM | IC50 (CWR22R [3]): 12.3 µM

C[C@]12CC[C@H](OC(=O)n3ccnc3)CC1=CC[C@@H]1[C@@H]2CC[C@]2(C)C(n3cnc4ccccc43)=CC[C@@H]12
inhibition in vivo at 150 µmol/kg (CWR22R [1]): 70% | Activity [5]: Active | Activity [6]: Active

C[C@]12CC[C@H](n3ccnc3)CC1=CC[C@@H]1[C@@H]2CC[C@]2(C)C(n3cnc4ccccc43)=CC[C@@H]12
inhibition [4]: Active | EC50 (Androgen receptor): 0.19 µM | Activity [5]: Active | Activity [6]: Active | IC50 [2]: 0.48 µM | IC50 (LNCaP): 1.64 µM | IC50 (CWR22R [3]): 2.54 µM | Activity [7]: Active

C[C@]12CC[C@@H]3c4ccc(C(=O)O)cc4CC[C@H]3[C@@H]1CC=C2n1cnc2ccccc21
inhibition [4]: Active | Activity [5]: Active

C[C@]12CC[C@@H]3c4ccc(O)cc4CC[C@H]3[C@@H]1CC=C2n1cnc2ccccc21
inhibition [4]: Active | IC50 [2]: 25.9 µM | IC50 (LNCaP): 3.89 µM | IC50 (CWR22R [3]): 0.5 µM

C[C@]12CCC=CC1=CC[C@@H]1[C@@H]2CC[C@]2(C)C(n3cnc4ccccc43)=CC[C@@H]12
inhibition [4]: Active

C[C@]12CC[C@H](OCc3ccncc3)CC1=CC[C@@H]1[C@@H]2CC[C@]2(C)C(n3cnc4ccccc43)=CC[C@@H]12
inhibition [4]: Active | EC50 (Androgen receptor): 1.65 µM | Activity [5]: Active | Activity [6]: Active | IC50 [2]: > 15 µM | IC50 (LNCaP): 2.45 µM | IC50 (CWR22R [3]): 3.24 µM | Activity [7]: Active

COC(=O)c1ccc2c(c1)CC[C@@H]1[C@@H]2CC[C@]2(C)C(n3cnc4ccccc43)=CC[C@@H]12
inhibition [4]: Active | IC50 [2]: > 15 µM | IC50 (LNCaP): 6.91 µM | IC50 (CWR22R [3]): 8.74 µM
